Autophagy HCS = autophagy modulators in MEF cells, primary screen, imaging, high-content, MEF GFP-LC3 | MEF GFP-LC3 puncta imaging; test concentration mostly 10 µM | calls only at 10 µM (by protocol) | 190,000 compounds, 0.98% hits;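 active = percentage of spot-positive cells more than 3 SD above its plate mean, without a fluorescence outlier flag or 80% toxicity; inconclusive = no clear call, values can overlap the other calls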
Dynein cargo inh = inhibitors of GR-EGFP nuclear translocation, primary screen, dynein cargo transport inhibitor project, imaging, high-content, 3617.4 mouse cells; test concentration mostly 20 µM; stimulated with dexamethasone, 1 µM; hits give low values; z-score, hits read low; 220,000 compounds, 0.47% hits; AID 1381, 2008;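 active = plate z-score of nuclear minus cytoplasmic receptor signal below a set negative limit, without overly bright fluorescence or cell loss, cut at about -3.5 in these data, passing the limit was not always enough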;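 also: z-score of nuclear minus cytoplasmic ring GR-EGFP intensity difference per well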
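medium = tetracycline-free induction medium containing charcoal-stripped FBS | also added = 1.0 µM final dexamethasone stimulus | schedule = 48 h induction, 1 h compound, 30 min dex at 37 °C | technique = fixed, Hoechst-stained cells imaged at 10x for EGFP | measure = GR-EGFP nuclear translocation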
KCC2 mod = KCC2 cotransporter modulators, thallium flux, primary screen, cell-based, HEK293 KCC2, FluoZin-2 fluorescence, MLSMR. Solute carrier family 12 member 5 (Homo sapiens), Q9H2X9. KCC2 cells, thallium flux FluoZin-2 fluorescence. AID 1456, 2008. 190,000 compounds, 2.2% hits. B-score of Tl+ flux slope (higher = more flux/activation; lower = inhibition) at 10 µM;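 active = thallium flux slope and its plate-corrected score both differing from the plate sample mean at a set confidence after two filtering rounds, in either direction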;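 also: slope of fluorescence scaled to starting intensity during 10 to 20 s after thallium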
Target sequence (Q9H2X9 whole entry, looked up): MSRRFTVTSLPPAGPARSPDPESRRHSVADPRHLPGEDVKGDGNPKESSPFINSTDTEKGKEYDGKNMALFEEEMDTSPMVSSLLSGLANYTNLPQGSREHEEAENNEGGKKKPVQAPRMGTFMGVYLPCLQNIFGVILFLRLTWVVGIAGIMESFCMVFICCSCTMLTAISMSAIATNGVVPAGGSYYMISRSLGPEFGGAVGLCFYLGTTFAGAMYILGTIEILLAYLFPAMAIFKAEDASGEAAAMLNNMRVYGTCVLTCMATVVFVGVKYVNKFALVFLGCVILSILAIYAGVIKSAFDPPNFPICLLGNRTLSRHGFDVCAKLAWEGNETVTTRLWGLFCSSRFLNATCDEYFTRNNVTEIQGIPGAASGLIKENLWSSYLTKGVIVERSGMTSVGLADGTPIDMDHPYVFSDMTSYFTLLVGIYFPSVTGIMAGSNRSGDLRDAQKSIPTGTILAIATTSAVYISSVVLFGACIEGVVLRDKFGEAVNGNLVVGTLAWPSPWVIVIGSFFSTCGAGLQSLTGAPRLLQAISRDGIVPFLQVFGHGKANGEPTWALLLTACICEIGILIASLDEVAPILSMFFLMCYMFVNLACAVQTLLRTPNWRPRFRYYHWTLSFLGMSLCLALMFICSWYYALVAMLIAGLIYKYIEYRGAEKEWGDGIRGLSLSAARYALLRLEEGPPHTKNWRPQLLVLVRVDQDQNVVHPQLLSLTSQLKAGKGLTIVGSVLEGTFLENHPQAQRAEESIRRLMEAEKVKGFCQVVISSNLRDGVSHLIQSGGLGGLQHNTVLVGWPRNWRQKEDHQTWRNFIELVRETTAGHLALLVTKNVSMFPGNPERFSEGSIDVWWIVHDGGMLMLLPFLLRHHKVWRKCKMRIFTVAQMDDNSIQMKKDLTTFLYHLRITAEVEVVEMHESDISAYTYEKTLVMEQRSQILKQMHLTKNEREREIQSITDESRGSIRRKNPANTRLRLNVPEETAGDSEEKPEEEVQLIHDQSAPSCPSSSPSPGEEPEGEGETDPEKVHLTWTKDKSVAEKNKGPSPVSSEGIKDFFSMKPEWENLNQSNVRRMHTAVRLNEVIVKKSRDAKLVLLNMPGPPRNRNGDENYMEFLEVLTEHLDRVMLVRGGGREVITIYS
Redox H2O2 prof = compounds producing H2O2 with reducing agent – biochemical, NIH compound library profiling, artefact control for MLSCN library redox annotation, primary screen | DTT-dependent redox cycling H2O2, phenol red/HRP absorbance; 100% = 100 µM peroxide control, 0% = buffer | activation, % at 10 µM | 200,000 compounds, 0.03% hits | AID 878, 2007;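 active = activation of at least 50% relative to the plate's high and low controls in the primary single-dose screen; inactive = activation below 50%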;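 also: compound incubated with DTT at 0.8 mM final as the reducing agent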
ROMK mod = ROMK potassium channel modulators, primary screen, cell-based, thallium flux, MLSMR library. ATP-sensitive inward rectifier potassium channel 1 (Homo sapiens), P48048. Tet-inducible ROMK, thallium flux fluorescence; actives lie on both sides. B-score at 10 µM. 130,000 compounds, 2% hits;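 active = signal ratio slope over the read window, or its plate-corrected B-score, at least 3 SD from the plate mean, either direction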;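 also: B-score of the F/F0 ratio slope over 7 to 12 s after thallium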
KCC2 sec1 = KCC2 modulators in sodium-free buffer, confirmation, cell-based, HEK293 KCC2, thallium flux, secondary assay; 3,700 compounds, 15% hits; AID 1713, 2009; shares compounds with KCC2 mod; FluoZin2 fluorescence; hits give high values; normalised thallium flux (F/F0 slope) at 10 µM;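 active = thallium flux slope above the same plate's solvent-only control mean plus 3 SD; inconclusive = the two replicate wells disagree; inactive = no significant difference from solvent-only control wells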
KCC2 bumet counter = thallium flux persisting under bumetanide in KCC2 cells, confirmation, counter-screen for KCC2 modulator project, cell-based, HEK293 KCC2, FluoZin2, secondary assay 3. AID 1714, 2009. shares compounds with KCC2 mod. normalized thallium flux at 10 µM. HEK293-KCC2 + bumetanide/ouabain; hits give high values. 3,700 compounds, 49% hits;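 active = thallium entry rate above the same plate's blocked-transporter control wells by more than 3 SD; inconclusive = the two repeat wells disagree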;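 also: raw slope of fluorescence over initial fluorescence between 10 and 20 s after thallium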
KCC2 secondary2 = KCC2 modulators without ouabain present, confirmation, cell-based, HEK293 KCC2, thallium flux, FluoZin2, secondary assay 2. AID 1715, 2009. thallium flux FluoZin2 fluorescence; actives lie on both sides; F/F0 rise rate, 10–20 s post-thallium. shares compounds with KCC2 mod. 3,700 compounds, 23% hits. normalized thallium flux at 10 µM;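 active = thallium flux slope more than 3 SD above or below the plate's solvent-only control mean, mostly below; inconclusive = the two repeat wells disagreed; inactive = no significant shift from solvent-only controls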
HEK counter1 = thallium flux modulation in parental HEK cells, confirmation, counter-screen for KCC2 modulator project, cell-based, counterscreen 1; 3,700 compounds, 46% hits; thallium flux rate (normalised fluorescence) at 10 µM; HEK293 parental cells, thallium flux FluoZin2, ouabain; baseline-ratio fluorescence slope, 10–20 s after thallium; shares compounds with KCC2 mod; AID 1716, 2009;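 active = thallium flux rate significantly above the same plate's solvent-only control wells, beyond their mean plus 3 SD; inconclusive = the two replicate wells gave conflicting results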
KCC2 ouabain = KCC2 inhibitors and activators, ouabain retest, confirmation, HEK-KCC2 cells; shares compounds with KCC2 mod; HEK293-KCC2, thallium flux FluoZin2 fluorescence; bidirectional: low = inhibitor, high = activator; raw Tl+ flux slope (below DMSO = inhibition, above = activation) at 10 µM; 3,700 compounds, 48% hits; AID 1717, 2009;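 active = thallium flux slope beyond 3 SD from same-plate DMSO control mean in most replicates, usually higher, sometimes lower; inconclusive = repeat tests gave conflicting results; inactive = no significant difference from controls in most replicates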;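 also: slope of initial-normalized fluorescence between seconds 10 and 20 after thallium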
HEK counter2 = native HEK Tl+ uptake effects, second counter-screen – HEK cells, counterscreen 2, counter-screen for KCC2 modulator project, confirmation; shares compounds with KCC2 mod; HEK293 parental, thallium flux FluoZin-2 fluorescence slope; thallium flux slope at 10 µM; 3,700 compounds, 33% hits;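 active = thallium flux slope above the same plate's solvent-control mean plus 3 SD in both duplicate wells; inconclusive = duplicate wells that disagreed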;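 also: run without ouabain in cells lacking the KCC2 cotransporter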
A number is an active result; – = inactive; ? = inconclusive; · = not tested or not shown. An excerpt weighted towards active compounds, which were near 4.1% of everything screened.

SMILES | Autophagy HCS | Dynein cargo inh | KCC2 mod | Redox H2O2 prof | ROMK mod | KCC2 sec1 | KCC2 bumet counter | KCC2 secondary2 | HEK counter1 | KCC2 ouabain | HEK counter2
N/C(Cc1ccc(Cl)c(Cl)c1)=N\OC(=O)c1ccc(Br)o1 | · | – | – | · | · | · | · | · | · | · | ·
O=C(Nc1nnc(COc2ccccc2F)s1)Nc1ccccc1F | · | – | 2.58 | · | · | – | – | – | – | – | –
COc1cc(/C=c2\s/c(=C(/C#N)C(=O)N3CCCC3)n(-c3ccccc3)c2=O)ccc1O | – | – | – | – | – | · | · | · | · | · | ·
COc1cccc(C2CC3(CC(C)(C)NC(=S)N3)Oc3cc(O)ccc32)c1 (stereo unspecified) | – | – | – | – | · | · | · | · | · | · | ·
COCCCNC(=O)CN1C(=O)c2ccccc2C1=O | – | – | – | – | – | · | · | · | · | · | ·
O=C(O)c1ccc(/C=N/NC(=O)c2cc(-c3ccc4c5c(cccc35)CC4)n[nH]2)cc1 | – | – | – | – | · | · | · | · | · | · | ·
CC1CCCc2sc3ncn(N)c(=N)c3c21 (stereo unspecified) | – | – | – | – | – | · | · | · | · | · | ·
CCOc1ccc(NC(=O)c2ccccc2O)cc1 | – | – | – | – | – | · | · | · | · | · | ·
CCc1ccc(/C=N/NC(=O)c2cc(-c3ccncc3)nc3ccccc23)s1 | – | – | – | – | · | · | · | · | · | · | ·
COC(CNC(=O)c1cccc(-n2c(=S)[nH]c3cc(Cl)ccc3c2=O)c1)OC | – | – | 4.4 | – | – | ? | 0.021 | – | 0.015 | ? | 0.012
Cn1cnc2c1c(=O)[nH]c(=O)n2C | · | – | – | · | · | – | – | – | – | – | –
CC(C)CC(=O)NC1(C(F)(F)F)C(=O)Nc2c1c(=O)n(C)c(=O)n2C (stereo unspecified) | – | – | -3.5 | – | – | – | – | – | – | – | –
O=[N+]([O-])c1ccc(O)c(C2=NNC(c3ccccc3F)C2)c1 (stereo unspecified) | · | – | 28 | · | · | – | 0.034 | – | 0.025 | 0.032 | ?
Cc1ccc([N+](=O)[O-])c(-c2n[nH]c(=S)n2-c2cccc(Cl)c2)c1 | · | – | 7.13 | · | · | 0.014 | 0.0322 | – | 0.0122 | ? | 0.0119
CC1CCCCN1C(=O)CSc1nnc(Cc2ccccc2)n1C (stereo unspecified) | – | – | 3.16 | – | – | – | – | – | – | – | –
CC(OC(=O)c1cn(-c2ccccc2)nc1-c1cccnc1)C(N)=O (stereo unspecified) | – | – | – | – | – | · | · | · | · | · | ·

From PubChem
